From ChEMBL document CHEMBL1772948, “Chemistry and biology of macrolide antiparasitic agents” (J Med Chem, 2011)
In brackets after ≈: the same amount, converted by molar mass. Activity calls are given as the source filed them. The rule behind the calls is not given here.

Key:
[1] = test system: Toxoplasma gondii; assay: Antiparasitic activity against Toxoplasma gondii 2F-1 expressing yellow fluorescent protein infected in HFF after 4 days; type: functional, organism-based; details: 2F-1, 96 h
[2] = test system: HFF; assay: Cytotoxicity against HFF after 48 hrs by MTS assay; type: cell-based; details: human
Method in brief: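 Low-passage HFF seeded in 96-well plates and incubated 24h at 37 °C, then exposed to varying macrolide concentrations for 2 days; medium replaced with fresh medium plus MTS, 4h at 37 °C, absorbance 490 nm; CC50 = dose reducing viability by 50%.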

[3] = test system: Bacillus subtilis; assay: Antibacterial activity against Bacillus subtilis; type: functional
[4] = test system: Toxoplasma gondii; assay: Antiparasitic activity against yellow fluorescent protein expressing Toxoplasma gondii 2F-1 infected in HFF treated immediately after infection measured after 48 hrs; type: functional, organism-based; details: 2F-1, 48 h
[5] = test system: Toxoplasma gondii; assay: Antiparasitic activity against yellow fluorescent protein expressing Toxoplasma gondii 2F-1 treated immediately after infection for 48 hrs followed by reinoculated into fresh HFF monolayers measured after 48 hrs; type: functional, organism-based; details: 2F-1, 48 h
Method in brief: (§1)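 Two-cycle protocol in HFF at 37 °C, 5% CO2, DMEM with 10% FBS. "0h": compound added with parasites, 48 h. "6h": parasites pre-incubated 6 h, uninvaded parasites removed, fresh medium with compound added, 42 h. Released tachyzoites were then harvested, purified and inoculated into fresh HFF without compound for the 2nd cycle. At least triplicate.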

[6] = test system: Toxoplasma gondii; assay: Antiparasitic activity against yellow fluorescent protein expressing Toxoplasma gondii 2F-1 infected in HFF treated 6 hrs after infection measured after 48 hrs; type: functional, organism-based
[7] = test system: Toxoplasma gondii; assay: Antiparasitic activity against green fluorescent protein expressing […] deficient Toxoplasma gondii RH infected in HFF assessed as decrease in density of parasitophorous vacuoles at 10 uM treated immediately after infection measured after 24 hrs by microscopic analysis; type: functional, organism-based
Method in brief: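 GFP T. gondii RHΔhxgprt in HFF, compound (10 μM) added either with the inoculum ("0h") or after 6 h pre-infection and washing ("6h"); vacuoles per microscope field scored at 24 h, at least 20 random fields from each of three experiments.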

[8] = test system: Toxoplasma gondii; assay: Antiparasitic activity against yellow fluorescent protein expressing Toxoplasma gondii 2F-1 treated 6 hrs after infection for 42 hrs followed by reinoculated into fresh HFF monolayers measured after 48 hrs; type: functional, organism-based; method in brief: as §1

Row | Compound | IC50 [1] | CC50 [2] | MIC [3] | IC50 [4] | IC50 [5] | IC50 [6] | Activity [7] | IC50 [8]
1 | C=CCO[C@]1(C)C[C@@H](C)CN(CC=C)[C@H](C)[C@@H](O)[C@](C)(O)[C@@H](CC)OC(=O)[C@H](C)[C@@H](O[C@H]2C[C@@](C)(OC)[C@@H](O)[C@H](C)O2)[C@H](C)[C@H]1O[C@@H]1O[C@H](C)C[C@H](N(C)C)[C@H]1O | 12 µM | 38 µM | 5 µM (≈ 4.08 µg/mL) |  |  |  |  | 
2 | CC[C@H]1OC(=O)[C@H](C)[C@@H](O[C@H]2C[C@@](C)(OC)[C@@H](O)[C@H](C)O2)[C@H](C)[C@@H](O[C@@H]2O[C@H](C)C[C@H](N(C)C)[C@H]2O)[C@](C)(O)C[C@@H](C)CN(C(=O)NCc2ccccc2)[C@H](C)[C@@H](O)[C@]1(C)O | 12 µM | 222 µM | 1.2 µM (≈ 1.04 µg/mL) |  |  |  |  | 
3 | CC[C@H]1OC(=O)[C@H](C)[C@@H](O[C@H]2C[C@@](C)(OC)[C@@H](O)[C@H](C)O2)[C@H](C)[C@@H](O[C@@H]2O[C@H](C)C[C@H](N(C)C)[C@H]2O)[C@](C)(OC)C[C@@H](C)CN(C(=O)NCc2ccccc2)[C@H](C)[C@@H](O)[C@]1(C)O | 16 µM | 62 µM | 1.5 µM (≈ 1.32 µg/mL) |  |  |  |  | 
4 | CC[C@H]1OC(=O)[C@H](C)[C@@H](O[C@H]2C[C@@](C)(OC)[C@@H](O)[C@H](C)O2)[C@H](C)[C@@H](O[C@@H]2O[C@H](C)C[C@H](N(C)C)[C@H]2O)[C@](C)(O)C[C@@H](C)CN(Cc2ccc(C)cc2)[C@H](C)[C@@H](O)[C@]1(C)O |  | 38 µM | 0.3 µM (≈ 0.252 µg/mL) | 5 µM | 0.6 µM | 9 µM | Active | 0.7 µM
5 | CC[C@H]1OC(=O)[C@H](C)[C@@H](O[C@H]2C[C@@](C)(OC)[C@@H](O)[C@H](C)O2)[C@H](C)[C@@H](O[C@@H]2O[C@H](C)C[C@H](N(C)C)[C@H]2O)[C@](C)(O)C[C@@H](C)CN[C@H](C)[C@@H](O)[C@]1(C)O | 65 µM | 386 µM | 1.2 µM (≈ 0.882 µg/mL) |  |  |  |  | 
6 | CCNC(=O)N1C[C@H](C)C[C@@](C)(O)[C@H](O[C@@H]2O[C@H](C)C[C@H](N(C)C)[C@H]2O)[C@@H](C)[C@H](O[C@H]2C[C@@](C)(OC)[C@@H](O)[C@H](C)O2)[C@@H](C)C(=O)O[C@H](CC)[C@@](C)(O)[C@H](O)[C@H]1C | 85 µM | 480 µM | 10 µM (≈ 8.06 µg/mL) |  |  |  |  | 
7 | CC[C@H]1OC(=O)[C@H](C)[C@@H](O[C@H]2C[C@@](C)(OC)[C@@H](O)[C@H](C)O2)[C@H](C)[C@@H](O[C@@H]2O[C@H](C)C[C@H](N(C)C)[C@H]2O)[C@](C)(OC)C[C@@H](C)CN(C)[C@H](C)[C@@H](O)[C@]1(C)O | 89 µM | 454 µM | 5 µM (≈ 3.82 µg/mL) |  |  |  |  | 
8 | CC[C@H]1OC(=O)[C@H](C)[C@@H](O[C@H]2C[C@@](C)(OC)[C@@H](O)[C@H](C)O2)[C@H](C)[C@@H](O[C@@H]2O[C@H](C)C[C@H](N(C)C)[C@H]2O)[C@](C)(O)C[C@@H](C)/C(=N\OCc2ccccc2)[C@H](C)[C@@H](O)[C@]1(C)O | 1.4 µM | 3 µM | 0.04 µM (≈ 0.0336 µg/mL) |  |  |  |  | 
9 | C=CCN1C[C@H](C)C[C@@](C)(OC)[C@H](O[C@@H]2O[C@H](C)C[C@H](N(C)C)[C@H]2O)[C@@H](C)[C@H](O[C@H]2C[C@@](C)(OC)[C@@H](O)[C@H](C)O2)[C@@H](C)C(=O)O[C@H](CC)[C@@](C)(O)[C@H](O)[C@H]1C | 13 µM | 84 µM | 0.8 µM (≈ 0.631 µg/mL) |  |  |  |  | 
10 | CCCN1C[C@H](C)C[C@@](C)(OC)[C@H](O[C@@H]2O[C@H](C)C[C@H](N(C)C)[C@H]2O)[C@@H](C)[C@H](O[C@H]2C[C@@](C)(OC)[C@@H](O)[C@H](C)O2)[C@@H](C)C(=O)O[C@H](CC)[C@@](C)(O)[C@H](O)[C@H]1C | 20 µM | 106 µM | 1.2 µM (≈ 0.949 µg/mL) |  |  |  |  | 
11 | CCNC(=O)N1C[C@H](C)C[C@@](C)(OC)[C@H](O[C@@H]2O[C@H](C)C[C@H](N(C)C)[C@H]2O)[C@@H](C)[C@H](O[C@H]2C[C@@](C)(OC)[C@@H](O)[C@H](C)O2)[C@@H](C)C(=O)O[C@H](CC)[C@@](C)(O)[C@H](O)[C@H]1C | 59 µM | 409 µM | 10 µM (≈ 8.2 µg/mL) |  |  |  |  | 
12 | CC[C@H]1OC(=O)[C@H](C)[C@@H](O[C@H]2C[C@@](C)(OC)[C@@H](O)[C@H](C)O2)[C@H](C)[C@@H](O[C@@H]2O[C@H](C)C[C@H](N(C)C)[C@H]2O)[C@](C)(O)C[C@@H](C)C(=O)[C@H](C)[C@@H](O)[C@]1(C)O [ERYTHROMYCIN] | 93 µM | 475 µM | 0.04 µM (≈ 0.0294 µg/mL) |  |  |  |  | 
13 | C=CCO[C@]1(C)C[C@@H](C)CN(Cc2ccccc2)[C@H](C)[C@@H](O)[C@](C)(O)[C@@H](CC)OC(=O)[C@H](C)[C@@H](O[C@H]2C[C@@](C)(OC)[C@@H](O)[C@H](C)O2)[C@H](C)[C@H]1O[C@@H]1O[C@H](C)C[C@H](N(C)C)[C@H]1O | 5 µM | 14 µM | 6 µM (≈ 5.19 µg/mL) | 7 µM | 10 µM | > 10 µM |  | > 10 µM
14 | CC[C@H]1OC(=O)[C@H](C)[C@@H](O[C@H]2C[C@@](C)(OC)[C@@H](O)[C@H](C)O2)[C@H](C)[C@@H](O[C@@H]2O[C@H](C)C[C@H](N(C)C)[C@H]2O)[C@](C)(OC)C[C@@H](C)C(=O)[C@H](C)[C@@H](O)[C@]1(C)O [CLARITHROMYCIN] | 31 µM | 260 µM | 0.04 µM (≈ 0.0299 µg/mL) |  |  |  |  | 
15 | CC[C@H]1OC(=O)[C@H](C)[C@@H](O[C@H]2C[C@@](C)(OC)[C@@H](O)[C@H](C)O2)[C@H](C)[C@@H](O[C@@H]2O[C@H](C)C[C@H](N(C)C)[C@H]2O)[C@](C)(O)C[C@@H](C)/C(=N\OC)[C@H](C)[C@@H](O)[C@]1(C)O | 14 µM | 22 µM | 0.04 µM (≈ 0.0305 µg/mL) |  |  |  |  | 
16 | CC[C@H]1OC(=O)[C@H](C)[C@@H](O[C@H]2C[C@@](C)(OC)[C@@H](O)[C@H](C)O2)[C@H](C)[C@@H](O[C@@H]2O[C@H](C)C[C@H](N(C)C)[C@H]2O)[C@](C)(OC)C[C@@H](C)CN[C@H](C)[C@@H](O)[C@]1(C)O | 106 µM | 460 µM | 2.5 µM (≈ 1.87 µg/mL) |  |  |  |  | 
17 | CCCN1C[C@H](C)C[C@@](C)(O)[C@H](O[C@@H]2O[C@H](C)C[C@H](N(C)C)[C@H]2O)[C@@H](C)[C@H](O[C@H]2C[C@@](C)(OC)[C@@H](O)[C@H](C)O2)[C@@H](C)C(=O)O[C@H](CC)[C@@](C)(O)[C@H](O)[C@H]1C | 16 µM | 139 µM | 0.6 µM (≈ 0.466 µg/mL) |  |  |  |  | 
18 | C=CCO[C@]1(C)C[C@@H](C)CN(C(=O)NCC)[C@H](C)[C@@H](O)[C@](C)(O)[C@@H](CC)OC(=O)[C@H](C)[C@@H](O[C@H]2C[C@@](C)(OC)[C@@H](O)[C@H](C)O2)[C@H](C)[C@H]1O[C@@H]1O[C@H](C)C[C@H](N(C)C)[C@H]1O | 33 µM | 90 µM | 5 µM (≈ 4.23 µg/mL) |  |  |  |  | 
19 | C=CCO/N=C1\[C@H](C)C[C@@](C)(O)[C@H](O[C@@H]2O[C@H](C)C[C@H](N(C)C)[C@H]2O)[C@@H](C)[C@H](O[C@H]2C[C@@](C)(OC)[C@@H](O)[C@H](C)O2)[C@@H](C)C(=O)O[C@H](CC)[C@@](C)(O)[C@H](O)[C@H]1C | 2.7 µM | 16 µM | 0.04 µM (≈ 0.0316 µg/mL) |  |  |  |  | 
20 | C=CCN1C[C@H](C)C[C@@](C)(O)[C@H](O[C@@H]2O[C@H](C)C[C@H](N(C)C)[C@H]2O)[C@@H](C)[C@H](O[C@H]2C[C@@](C)(OC)[C@@H](O)[C@H](C)O2)[C@@H](C)C(=O)O[C@H](CC)[C@@](C)(O)[C@H](O)[C@H]1C | 13 µM | 103 µM | 0.3 µM (≈ 0.233 µg/mL) |  |  |  |  | 
21 | CC[C@H]1OC(=O)[C@H](C)[C@@H](O[C@H]2C[C@@](C)(OC)[C@@H](O)[C@H](C)O2)[C@H](C)[C@@H](O[C@@H]2O[C@H](C)C[C@H](N(C)C)[C@H]2O)[C@](C)(OC)C[C@@H](C)CN(Cc2ccccc2)[C@H](C)[C@@H](O)[C@]1(C)O | 2 µM | 13 µM | 0.3 µM (≈ 0.252 µg/mL) | 7 µM | 5 µM | 10 µM |  | 4 µM
22 | C=CCO[C@]1(C)C[C@@H](C)CN(C(=O)NCc2ccccc2)[C@H](C)[C@@H](O)[C@](C)(O)[C@@H](CC)OC(=O)[C@H](C)[C@@H](O[C@H]2C[C@@](C)(OC)[C@@H](O)[C@H](C)O2)[C@H](C)[C@H]1O[C@@H]1O[C@H](C)C[C@H](N(C)C)[C@H]1O | 6 µM | 28 µM | 1.5 µM (≈ 1.36 µg/mL) |  |  |  |  | 
23 | C=CCO[C@]1(C)C[C@@H](C)CN(CCC)[C@H](C)[C@@H](O)[C@](C)(O)[C@@H](CC)OC(=O)[C@H](C)[C@@H](O[C@H]2C[C@@](C)(OC)[C@@H](O)[C@H](C)O2)[C@H](C)[C@H]1O[C@@H]1O[C@H](C)C[C@H](N(C)C)[C@H]1O | 15 µM | 42 µM | 10 µM (≈ 8.17 µg/mL) |  |  |  |  | 
24 | CCCO/N=C1\[C@H](C)C[C@@](C)(O)[C@H](O[C@@H]2O[C@H](C)C[C@H](N(C)C)[C@H]2O)[C@@H](C)[C@H](O[C@H]2C[C@@](C)(OC)[C@@H](O)[C@H](C)O2)[C@@H](C)C(=O)O[C@H](CC)[C@@](C)(O)[C@H](O)[C@H]1C | 1.6 µM | 7 µM | 0.04 µM (≈ 0.0316 µg/mL) |  |  |  |  | 
